# Experimental data: ChEMBL document CHEMBL4130374, “Discovery of 9H-purins as potential tubulin polymerization inhibitors: Synthesis, biological evaluation and structure-activity relationships” (Eur J Med Chem, 2017)
# Key:
# [1] = test system: SH-SY5Y; test: Antiproliferative activity against human SH-SY5Y cells after 48 hrs by MTT assay; format: functional
# In short: (§1)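 Log-phase cells, harvested by trypsinization, seeded 24 h, then exposed to a range of compound concentrations for 48 h. Culture in RPMI 1640 with 4% FBS, penicillin/streptomycin, 37°C, 5% CO2. DMSO below 1% final; 5-Fu as positive control. Readout is MTT (0.5 mg/mL, 4 h), formazan dissolved in DMSO, absorbance at 570 nm. GI50 = 50% growth inhibition versus untreated cells; means ± SD of at least two independent experiments.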
# [2] = test system: AGS; test: Antiproliferative activity against human AGS cells after 48 hrs by MTT assay; format: functional; in short: as §1
# [3] = test system: K562; test: Antiproliferative activity against human K562 cells after 48 hrs by MTT assay; format: functional; conditions: K562, 48 h; in short: as §1
# [4] = test system: AGS; test: Cell cycle arrest in human AGS cells assessed as accumulation at G0/G1 phase at 0.5 uM after 24 hrs by propidium iodide staining based flow cytometry (reference value: 52.87%); format: functional
# In short: (§2)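 Cells washed twice in ice-cold PBS, fixed in ice-cold 70% ethanol, treated with 0.1 mg/mL RNase, stained with propidium iodide. Phase distribution determined by flow cytometry.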
# [5] = test system: AGS; test: Induction of apoptosis in human AGS cells assessed as early apoptotic cells at 0.5 uM after 24 hrs by Annexin V-FITC/propidium iodide-double staining based flow cytometry (reference value: 12.80%); format: functional
# [6] = test system: AGS; test: Cell cycle arrest in human AGS cells assessed as accumulation at G0/G1 phase at 1 uM after 24 hrs by propidium iodide staining based flow cytometry (reference value: 52.87%); format: functional; in short: as §2
# [7] = test system: AGS; test: Induction of apoptosis in human AGS cells assessed as necrotic cells at 0.5 uM after 24 hrs by Annexin V-FITC/propidium iodide-double staining based flow cytometry (reference value: 0.40%); format: functional
# [8] = test system: AGS; test: Cell cycle arrest in human AGS cells assessed as accumulation at S phase at 0.25 uM after 24 hrs by propidium iodide staining based flow cytometry (reference value: 37.94%); format: functional; in short: as §2
# [9] = test system: AGS; test: Induction of apoptosis in human AGS cells assessed as viable cells at 0.25 uM after 24 hrs by Annexin V-FITC/propidium iodide-double staining based flow cytometry (reference value: 69.90%); format: functional; conditions: read-out: Activity
# [10] = test system: AGS; test: Induction of apoptosis in human AGS cells assessed as late apoptotic cells at 0.25 uM after 24 hrs by Annexin V-FITC/propidium iodide-double staining based flow cytometry (reference value: 16.90%); format: functional
# [11] = test system: AGS; test: Cell cycle arrest in human AGS cells assessed as accumulation at G2/M phase after 24 hrs by propidium iodide staining based flow cytometry; format: functional; in short: as §2
# [12] = test system: AGS; test: Induction of apoptosis in human AGS cells assessed as early apoptotic cells at 0.25 uM after 24 hrs by Annexin V-FITC/propidium iodide-double staining based flow cytometry (reference value: 12.80%); format: functional
# [13] = test system: Tubulin (Sus scrofa); test: Inhibition of pig brain tubulin polymerization at 10 uM by spectrophotometry relative to control
# [14] = test system: AGS; test: Induction of apoptosis in human AGS cells assessed as late apoptotic cells at 0.5 uM after 24 hrs by Annexin V-FITC/propidium iodide-double staining based flow cytometry (reference value: 16.90%); format: functional
# [15] = Selectivity index, ratio of GI50 for mouse HT22 cells to GI50 for human AGS cells; format: toxicity; conditions: HT22 cells and AGS cells, read-out: RatioGI50
# [16] = Cytotoxicity against mouse HT22 cells after 48 hrs by MTT assay; format: cell-based, HT-22
# In short: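 MTT readout after 48 h exposure; CC50 is the 50% cytotoxic concentration, mean of three repeated experiments.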
# [17] = test system: AGS; test: Cell cycle arrest in human AGS cells assessed as accumulation at S phase at 0.5 uM after 24 hrs by propidium iodide staining based flow cytometry (reference value: 37.94%); format: functional; in short: as §2
# [18] = test system: AGS; test: Induction of apoptosis in human AGS cells assessed as viable cells at 0.5 uM after 24 hrs by Annexin V-FITC/propidium iodide-double staining based flow cytometry (reference value: 69.90%); format: functional; conditions: read-out: Activity
# [19] = test system: AGS; test: Cell cycle arrest in human AGS cells assessed as accumulation at G2/M phase at 0.25 uM after 24 hrs by propidium iodide staining based flow cytometry (reference value: 9.18%); format: functional; in short: as §2
# [20] = Selectivity index, ratio of GI50 for mouse HT22 cells to GI50 for human SH-SY5Y cells; format: toxicity; conditions: HT22 cells and SH-SY5Y cells, read-out: RatioGI50
# [21] = test system: AGS; test: Cell cycle arrest in human AGS cells assessed as accumulation at G2/M phase at 1 uM after 24 hrs by propidium iodide staining based flow cytometry (reference value: 9.18%); format: functional; in short: as §2
# [22] = test system: AGS; test: Induction of apoptosis in human AGS cells after 24 hrs by Annexin V-FITC/propidium iodide-double staining based flow cytometry; format: functional, cell-based
# [23] = test system: AGS; test: Cell cycle arrest in human AGS cells assessed as accumulation at G2/M phase at 0.5 uM after 24 hrs by propidium iodide staining based flow cytometry (reference value: 9.18%); format: functional; in short: as §2
# [24] = test system: AGS; test: Cell cycle arrest in human AGS cells assessed as accumulation at G0/G1 phase at 2 uM after 24 hrs by propidium iodide staining based flow cytometry (reference value: 52.87%); format: functional; in short: as §2
# [25] = test system: AGS; test: Cell cycle arrest in human AGS cells assessed as accumulation at S phase at 2 uM after 24 hrs by propidium iodide staining based flow cytometry (reference value: 37.94%); format: functional; in short: as §2
# [26] = test system: AGS; test: Cell cycle arrest in human AGS cells assessed as accumulation at G0/G1 phase at 0.25 uM after 24 hrs by propidium iodide staining based flow cytometry (reference value: 52.87%); format: functional; in short: as §2
# [27] = test system: AGS; test: Cell cycle arrest in human AGS cells assessed as accumulation at G2/M phase at 2 uM after 24 hrs by propidium iodide staining based flow cytometry (reference value: 9.18%); format: functional; in short: as §2
# [28] = test system: AGS; test: Induction of apoptosis in human AGS cells assessed as necrotic cells at 0.25 uM after 24 hrs by Annexin V-FITC/propidium iodide-double staining based flow cytometry (reference value: 0.40%); format: functional
# [29] = test system: AGS; test: Cell cycle arrest in human AGS cells assessed as accumulation at S phase at 1 uM after 24 hrs by propidium iodide staining based flow cytometry (reference value: 37.94%); format: functional; in short: as §2
# [30] = Selectivity ratio of GI50 for human K562 cells to GI50 for human SH-SY5Y cells; format: functional
# [31] = test system: SH-SY5Y; test: Potency index, ratio of 5-Fu GI50 to test compound GI50 for human SH-SY5Y cells; format: functional
# [32] = Selectivity ratio of GI50 for human AGS cells to GI50 for human SH-SY5Y cells; format: functional
# [33] = test system: AGS; test: Cell cycle arrest in human AGS cells assessed as accumulation at G0/G1 phase at 50 nM after 24 hrs by propidium iodide staining based flow cytometry (reference value: 52.87%); format: functional; in short: as §2
# [34] = test system: AGS; test: Cell cycle arrest in human AGS cells assessed as accumulation at S phase at 50 nM after 24 hrs by propidium iodide staining based flow cytometry (reference value: 37.94%); format: functional; in short: as §2
# [35] = test system: AGS; test: Cell cycle arrest in human AGS cells assessed as accumulation at G2/M phase at 50 nM after 24 hrs by propidium iodide staining based flow cytometry (reference value: 9.18%); format: functional; in short: as §2
smiles,measurement,setting,value
COc1ccc(N(C)c2ncnc3c2ncn3C)cc1,GI50,[1],> 100 µM
same,GI50,[2],> 100 µM
same,GI50,[3],> 100 µM
COc1ccc(N(C)c2ncnc3c2ncn3Cc2cc(OC)cc(OC)c2)cc1,GI50,[1],> 100 µM
same,GI50,[2],> 100 µM
same,GI50,[3],42 µM
COc1ccc(N(C)c2nc(Cl)nc3c2ncn3C)cc1,Activity,[4],47.34%
same,Activity,[5],12.35%
same,Activity,[6],36.62%
same,GI50,[1],3.4 µM
same,Activity,[7],0.85%
same,Activity,[8],39.78%
same,viability at 0.25 µM,[9],63.5%
same,Activity,[10],23.8%
same,Activity,[11],Dose-dependent effect
same,Activity,[12],10.45%
same,inhibition,[13],41%
same,Activity,[14],27.6%
same,selectivity ratio,[15],430
same,CC50 at 48 h,[16],> 100 µM
same,Activity,[17],39.98%
same,viability at 0.5 µM,[18],59.2%
same,Activity,[19],10.11%
same,selectivity ratio,[20],23
same,GI50,[2],0.26 µM
same,Activity,[21],25.18%
same,Activity,[22],Dose-dependent effect
same,Activity,[23],12.68%
same,Activity,[24],21.64%
same,Activity,[25],14.87%
same,GI50,[3],2.3 µM
same,Activity,[26],50.11%
same,Activity,[27],63.49%
same,Activity,[28],2.25%
same,Activity,[29],38.2%
COc1ccc(Cn2cnc3c(Cl)nc(Cl)nc32)cc1,GI50,[1],7.7 µM
same,inhibition,[13],25%
same,GI50,[2],19 µM
same,GI50,[3],36 µM
COc1cc(Cn2cnc3c(Cl)nc(Cl)nc32)cc(OC)c1,GI50,[1],1.7 µM
same,inhibition,[13],13%
same,CC50 at 48 h,[16],> 100 µM
same,GI50,[2],3.8 µM
same,GI50,[3],4.6 µM
COc1ccc(N(C)c2ncnc3[nH]cnc23)cc1,GI50,[1],> 100 µM
same,GI50,[2],> 100 µM
same,GI50,[3],> 100 µM
COc1cc(Cn2cnc3c(Cl)nc(Cl)nc32)cc(OC)c1OC,GI50,[1],9.6 µM
same,inhibition,[13],13%
same,GI50,[2],9.4 µM
same,GI50,[3],4.3 µM
COc1cc(Cn2cnc3c(Cl)ncnc32)cc(OC)c1,GI50,[1],> 100 µM
same,GI50,[2],> 100 µM
same,GI50,[3],> 100 µM
COc1ccc(N(C)c2nc(Cl)nc3c2ncn3Cc2cc(OC)cc(OC)c2)cc1,GI50,[1],> 100 µM
same,GI50,[2],69 µM
same,GI50,[3],42 µM
COc1ccc(N(C)c2ncnc3c2ncn3Cc2ccc(OC)c(OC)c2)cc1,GI50,[1],0.43 µM
same,RatioGI50,[30],>230
same,RatioGI50,[31],28
same,inhibition,[13],18%
same,CC50 at 48 h,[16],> 100 µM
same,RatioGI50,[32],>230
same,selectivity ratio,[20],230
same,GI50,[2],> 100 µM
same,GI50,[3],> 100 µM
COc1ccc(Cn2cnc3c(N(C)c4ccc(OC)cc4)ncnc32)cc1,GI50,[1],27 µM
same,GI50,[2],> 100 µM
same,GI50,[3],> 100 µM
COc1ccc(Cn2cnc3c(N(C)c4ccc(OC)cc4)nc(Cl)nc32)cc1,GI50,[1],31 µM
same,GI50,[2],> 100 µM
same,GI50,[3],> 100 µM
COc1ccc(N(C)c2nc(Cl)nc3[nH]cnc23)cc1,GI50,[1],> 100 µM
same,GI50,[2],30 µM
same,GI50,[3],> 100 µM
O=c1[nH]cc(F)c(=O)[nH]1 [FLUOROURACIL],GI50,[1],12 µM
same,GI50,[2],25 µM
same,GI50,[3],19 µM
COc1ccc(N(C)c2nc(Cl)nc3c2ncn3Cc2ccc(OC)c(OC)c2)cc1,GI50,[1],7.3 µM
same,inhibition,[13],25%
same,GI50,[2],56 µM
same,GI50,[3],27 µM
COc1ccc(Cn2cnc3c(Cl)ncnc32)cc1OC,GI50,[1],> 100 µM
same,GI50,[2],> 100 µM
same,GI50,[3],> 50 µM
COc1cc2c(c(OC)c1OC)-c1ccc(OC)c(=O)cc1[C@@H](NC(C)=O)CC2 [COLCHICINE],GI50,[1],0.04 µM
same,Activity,[33],1.2%
same,Activity,[34],12.58%
same,GI50,[2],0.04 µM
same,Activity,[35],86.22%
same,GI50,[3],0.02 µM
COc1ccc(N(C)c2ncnc3c2ncn3Cc2cc(OC)c(OC)c(OC)c2)cc1,GI50,[1],0.26 µM
same,RatioGI50,[30],>230
same,RatioGI50,[31],46
same,inhibition,[13],20%
same,CC50 at 48 h,[16],23 µM
same,RatioGI50,[32],>230
same,selectivity ratio,[20],88
same,GI50,[2],> 100 µM
same,GI50,[3],> 100 µM
COc1ccc(N(C)c2nc(Cl)nc3c2ncn3Cc2cc(OC)c(OC)c(OC)c2)cc1,GI50,[1],3 µM
same,inhibition,[13],12%
same,GI50,[2],85 µM
same,GI50,[3],41 µM
COc1ccc(Cn2cnc3c(Cl)nc(Cl)nc32)cc1OC,GI50,[1],5.5 µM
same,inhibition,[13],22%
same,GI50,[2],11 µM
same,GI50,[3],7 µM
COc1cc(Cn2cnc3c(Cl)ncnc32)cc(OC)c1OC,GI50,[1],> 100 µM
same,GI50,[2],> 50 µM
same,GI50,[3],> 50 µM
COc1ccc(Cn2cnc3c(Cl)ncnc32)cc1,GI50,[1],> 50 µM
same,GI50,[2],29 µM
same,GI50,[3],> 50 µM
